molecular target: T1, Arachidonate 12-lipoxygenase (Sus scrofa, UniProt P16469); assay: Inhibitory activity against conversion of [1-14C]arachidonic acid to 12-HPETE and its reduction product 12-HETE by porcine leukocyte type 12-lipoxygenase
T1 sequence (P16469 whole entry): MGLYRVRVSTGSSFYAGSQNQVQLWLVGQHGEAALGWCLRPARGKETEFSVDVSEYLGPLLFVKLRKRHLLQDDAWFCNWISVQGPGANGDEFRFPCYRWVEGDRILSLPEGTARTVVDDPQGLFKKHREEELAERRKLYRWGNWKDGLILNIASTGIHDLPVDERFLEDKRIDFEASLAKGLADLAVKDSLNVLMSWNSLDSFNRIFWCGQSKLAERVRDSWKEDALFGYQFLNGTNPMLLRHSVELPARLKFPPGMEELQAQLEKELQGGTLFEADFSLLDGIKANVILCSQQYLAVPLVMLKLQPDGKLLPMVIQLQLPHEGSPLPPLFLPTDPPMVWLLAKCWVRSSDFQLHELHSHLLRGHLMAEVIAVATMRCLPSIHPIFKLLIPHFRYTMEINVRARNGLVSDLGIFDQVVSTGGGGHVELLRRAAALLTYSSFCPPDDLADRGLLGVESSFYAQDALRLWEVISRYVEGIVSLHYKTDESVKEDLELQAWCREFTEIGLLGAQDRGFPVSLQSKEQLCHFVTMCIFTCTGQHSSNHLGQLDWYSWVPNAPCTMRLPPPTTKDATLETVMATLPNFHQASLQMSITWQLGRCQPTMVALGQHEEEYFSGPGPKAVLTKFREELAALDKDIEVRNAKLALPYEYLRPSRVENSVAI
Method in brief: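 Porcine leukocyte cytosol (75 μg/mL) in 100 mM HEPES, 2 mM CaCl2, 1 mM MgCl2, pH 8.0. Inhibitor added in DMSO and preincubated with enzyme 5 min at 37 °C. [1-14C]arachidonic acid then added (5 μM final) and reacted 15 min. Mixture acidified, products extracted and separated by TLC, and 12-HETE conversion measured by radioactivity scanning. Incubations run in triplicate; IC50 determined from concentration series.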

| Compound | IC50 [µM] |
| --- | --- |
| CCCCCCCCCCC#CCOCc1ccc(C(=O)O)cc1 | 0.06 |
| CCCCCC#CCCOCc1cccc(CCC(=O)O)c1 | > 10 |
| CCCCCCCCC#CCSCc1cccc(CCC(=O)O)c1 | > 10 |
| CCCCCCCCCCCCCCC#CCOCc1ccc(CCC(=O)O)cc1 | > 10 |
| CCCCCCCCCCCCCOCc1ccc(CCC(=O)O)cc1 | > 10 |
| CCCCCCCCCCCCCCC#CCOCc1ccc(C(=O)O)cc1 | > 10 |
| CCCCCCCCCCC#CCOCc1ccc(CC(=O)O)cc1 | 0.05 |
| O=C(O)CCc1ccc(COCC#CCCCCc2ccccc2)cc1 | 5 |
| CCCCCCCC#CCOCc1ccc(C(=O)O)cc1 | 6 |
| CCCCCCCCCC/C=C\COCc1ccc(CCC(=O)O)cc1 | 2.5 |

Other lines, results leading:

| IC50 [µM] | Compound |
| --- | --- |
| > 10 | CCCCCCCCCCC#CCOCc1ccc(CCCC(=O)O)cc1 |
| 0.04 | CCCCCCCCCC/C=C/COCc1ccc(CCC(=O)O)cc1 |
| 0.32 | CCCCCCCCCCC#CCOCc1cccc(CCC(=O)O)c1 |
| 10 | CCCCCCCCC#CCOCc1cccc(CCC(=O)O)c1 |
| > 10 | CCCCCCC#CCOCc1cccc(CCC(=O)O)c1 |
